Measured values from PMC11003489 (Journal of Enzyme Inhibition and Medicinal Chemistry, 2023).

Key:
[1] = tested on: normal human lung fibroblasts (Wi-38); assay: MTT cytotoxicity screening on normal human lung fibroblasts; assay type: cell-based; details: WI-38, 72 h, read-out: Wi-38 EC50
In short: (§1)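 A549 and Wi-38 cells, sourced from the National Cancer Institute (Cairo), grown in RPMI-1640 with L-glutamine, 10% FBS and 1% penicillin-streptomycin at 37 °C, 5% CO2. Seeded in triplicate at 5 × 10^4 cells, then exposed next day to test compound at 0.01, 0.1, 1, 10 and 100 µM. Viability measured by MTT relative to untreated control, and IC50 computed.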

[2] = tested on: human lung cancer A549 cells; assay: MTT cytotoxicity screening on human lung cancer cells; assay type: cell-based; details: for IC50: Homo sapiens, A549, 72 h, read-out: A549 IC50; for SI (selectivity index): ratio of IC50 values against Wi-38 and A549 cells
In short: as §1

[3] = molecular target: CDK2 (Homo sapiens, UniProt P24941); assay: In vitro CDK2 inhibition, CDK2 luminescence kinase assay kit; assay type: biochemical

| SMILES | EC50 [1] [nM] | IC50 [2] [nM] | SI (selectivity index) [2] | % inhibition ± SD at [10 μM] of CDK2 ([3]; 10 μM) [%] | IC50 ([3]; CDK2 IC50, serial dilutions 0.01–10 μM, mean ± SD of three replicates) [nM] | inhibition at 10 µM ([3]; read-out: % inhibition ± SD at [10 μM] of CDK2, 10 μM) [%] |
| --- | --- | --- | --- | --- | --- | --- |
| O=C(c1nc2ccccc2[nH]1)[C@H]1[C@H](c2ccc(F)cc2)[C@H]2CCCN2[C@@]12c1ccccc1-c1nc3ccccc3nc12 [Compound 4c, (1H-Benzo[d]imidazol-2-yl)((1'R,2'S,7a’R,11R)-1'-(4-fluorophenyl)-1',2',5',6',7',7a’-hexahydrospiro[indeno[1,2-b]quinoxaline-11,3'-pyrrolizin]-2'-yl)methanone] | 217 ± 7 | 206 ± 9 | 1.053 | – | – | – |
| O=C(c1nc2ccccc2[nH]1)[C@H]1[C@H](c2ccccc2)C2CC3CCCCC3N2[C@@]12c1ccccc1-c1nc3ccccc3nc12 (stereo partly drawn) [Compound 6h, (1H-Benzo[d]imidazol-2-yl)((1'R,2'S,11R)-1'-phenyl-1',2',4a’,5',6',7',8',8a’,9',9a’-decahydrospiro[indeno[1,2-b]quinoxaline-11,3'-pyrrolo[1,2-a]indol]-2'-yl)methanone] | 173 ± 1 | 202 ± 6 | 0.856 | – | – | – |
| O=C(c1nc2ccccc2[nH]1)[C@H]1[C@H](c2ccc(Cl)cc2Cl)C2CC3CCCCC3N2[C@@]12c1ccccc1-c1nc3ccccc3nc12 (stereo partly drawn) [Compound 6b, (1H-Benzo[d]imidazol-2-yl)((1'R,2'S,11R)-1'-(2,4-dichlorophenyl)-1',2',4a’,5',6',7',8',8a’,9',9a’-decahydrospiro[indeno[1,2-b]quinoxaline-11,3'-pyrrolo[1,2-a]indol]-2'-yl)methanone] | 359 ± 8 | 54 ± 8 | 6.648 | 70.72 ± 2.8 | 177 | 70.7 |
| O=C(c1nc2ccccc2[nH]1)[C@H]1[C@H](c2cccs2)C2CC3CCCCC3N2[C@@]12c1ccccc1-c1nc3ccccc3nc12 (stereo partly drawn) [Compound 6g, (1H-Benzo[d]imidazol-2-yl)((1'S,2'S,11R)-1'-(thiophen-2-yl)-1',2',4a’,5',6',7',8',8a’,9',9a’-decahydrospiro[indeno[1,2-b]quinoxaline-11,3'-pyrrolo[1,2-a]indol]-2'-yl)methanone] | 164 ± 60 | 84 ± 4 | 1.952 | – | – | – |
| O=c1[nH]cc(F)c(=O)[nH]1 [Compound 5-Fu, 5-fluorouracil, reference compound] | 4190 ± 168 | 3780 ± 520 | 1.107 | – | – | – |
| O=C(c1nc2ccccc2[nH]1)[C@H]1[C@H](c2ccccc2)[C@H]2CCCN2[C@@]12c1ccccc1-c1nc3ccccc3nc12 [Compound 4h, (1H-Benzo[d]imidazol-2-yl)((1'R,2'S,7a’R,11R)-1'-phenyl-1',2',5',6',7',7a’-hexahydrospiro[indeno[1,2-b]quinoxaline-11,3'-pyrrolizin]-2'-yl)methanone] | 193 ± 10 | 177 ± 3 | 1.090 | – | – | – |
| O=C(c1nc2ccccc2[nH]1)[C@H]1[C@H](c2ccc(Br)cc2)[C@H]2CCCN2[C@@]12c1ccccc1-c1nc3ccccc3nc12 [Compound 4d, (1H-Benzo[d]imidazol-2-yl)((1'R,2'S,7a’R,11R)-1'-(4-bromophenyl)-1',2',5',6',7',7a’-hexahydrospiro[indeno[1,2-b]quinoxaline-11,3'-pyrrolizin]-2'-yl)methanone] | 176 ± 2 | 135 ± 2 | 1.303 | – | – | – |
| O=C(c1nc2ccccc2[nH]1)[C@H]1[C@H](c2cccc(F)c2)C2CC3CCCCC3N2[C@@]12c1ccccc1-c1nc3ccccc3nc12 (stereo partly drawn) [Compound 6e, (1H-Benzo[d]imidazol-2-yl)((1'R,2'S,11R)-1'-(3-fluorophenyl)-1',2',4a’,5',6',7',8',8a’,9',9a’-decahydrospiro[indeno[1,2-b]quinoxaline-11,3'-pyrrolo[1,2-a]indol]-2'-yl)methanone] | 114 ± 3 | 137 ± 16 | 0.832 | – | – | – |
| O=C(c1nc2ccccc2[nH]1)[C@H]1[C@H](c2ccco2)[C@H]2CCCN2[C@@]12c1ccccc1-c1nc3ccccc3nc12 [Compound 4a, (1H-Benzo[d]imidazol-2-yl)((1'S,2'S,7a’R,11R)-1'-(furan-2-yl)-1',2',5',6',7',7a’-hexahydrospiro[indeno[1,2-b]quinoxaline-11,3'-pyrrolizin]-2'-yl)methanone] | 607 ± 50 | 82 ± 2 | 7.402 | – | – | – |
| O=C(c1nc2ccccc2[nH]1)[C@H]1[C@H](c2cccc(F)c2)[C@H]2CCCN2[C@@]12c1ccccc1-c1nc3ccccc3nc12 [Compound 4e, (1H-Benzo[d]imidazol-2-yl)((1'R,2'S,7a’R,11R)-1'-(3-fluorophenyl)-1',2',5',6',7',7a’-hexahydrospiro[indeno[1,2-b]quinoxaline-11,3'-pyrrolizin]-2'-yl)methanone] | 1100 ± 205 | 321 ± 5 | 3.429 | – | – | – |
| O=C(c1nc2ccccc2[nH]1)[C@H]1[C@H](c2ccco2)C2CC3CCCCC3N2[C@@]12c1ccccc1-c1nc3ccccc3nc12 (stereo partly drawn) [Compound 6a, (1H-Benzo[d]imidazol-2-yl)((1'S,2'S,11R)-1'-(furan-2-yl)-1',2',4a’,5',6',7',8',8a’,9',9a’-decahydrospiro[indeno[1,2-b]quinoxaline-11,3'-pyrrolo[1,2-a]indol]-2'-yl)methanone] | 112 ± 1 | 98 ± 6 | 1.142 | – | – | – |
| O=C(c1nc2ccccc2[nH]1)[C@H]1[C@H](c2ccc(Cl)cc2Cl)[C@H]2CCCN2[C@@]12c1ccccc1-c1nc3ccccc3nc12 [Compound 4b, (1H-Benzo[d]imidazol-2-yl)((1'R,2'S,7a’R,11R)-1'-(2,4-dichlorophenyl)-1',2',5',6',7',7a’-hexahydrospiro[indeno[1,2-b]quinoxaline-11,3'-pyrrolizin]-2'-yl)methanone] | 887 ± 11 | 225 ± 5 | 3.942 | – | – | – |
| O=C(c1nc2ccccc2[nH]1)[C@H]1[C@H](c2cccs2)[C@H]2CCCN2[C@@]12c1ccccc1-c1nc3ccccc3nc12 [Compound 4g, (1H-Benzo[d]imidazol-2-yl)((1'S,2'S,7a’R,11R)-1'-(thiophen-2-yl)-1',2',5',6',7',7a’-hexahydrospiro[indeno[1,2-b]quinoxaline-11,3'-pyrrolizin]-2'-yl)methanone] | 252 ± 1 | 182 ± 4 | 1.384 | – | – | – |
| O=C(c1nc2ccccc2[nH]1)[C@H]1[C@H](c2ccc(Br)cc2)C2CC3CCCCC3N2[C@@]12c1ccccc1-c1nc3ccccc3nc12 (stereo partly drawn) [Compound 6d, (1H-Benzo[d]imidazol-2-yl)((1'R,2'S,11R)-1'-(4-bromophenyl)-1',2',4a’,5',6',7',8',8a’,9',9a’-decahydrospiro[indeno[1,2-b]quinoxaline-11,3'-pyrrolo[1,2-a]indol]-2'-yl)methanone] | 77 ± 1 | 87 ± 3 | 0.885 | – | – | – |
| COc1ccc([C@@H]2C3CC4CCCCC4N3[C@@]3(c4ccccc4-c4nc5ccccc5nc43)[C@H]2C(=O)c2nc3ccccc3[nH]2)cc1 (stereo partly drawn) [Compound 6f, (1H-Benzo[d]imidazol-2-yl)((1'R,2'S,11R)-1'-(4-methoxyphenyl)-1',2',4a’,5',6',7',8',8a’,9',9a’-decahydrospiro[indeno[1,2-b]quinoxaline-11,3'-pyrrolo[1,2-a]indol]-2'-yl)methanone] | 549 ± 10 | 107 ± 2 | 5.130 | – | – | – |
| O=C(c1nc2ccccc2[nH]1)[C@H]1[C@H](c2ccc(F)cc2)C2CC3CCCCC3N2[C@@]12c1ccccc1-c1nc3ccccc3nc12 (stereo partly drawn) [Compound 6c, (1H-Benzo[d]imidazol-2-yl)((1'R,2'S,11R)-1'-(4-fluorophenyl)-1',2',4a’,5',6',7',8',8a’,9',9a’-decahydrospiro[indeno[1,2-b]quinoxaline-11,3'-pyrrolo[1,2-a]indol]-2'-yl)methanone] | 168 ± 19 | 139 ± 3 | 1.208 | – | – | – |
